# Screens as filed in PubChem.
# Most compounds without a hit are left out; they make up all but 4.3% or so of the library.
# SDO1 yeast rescue – growth rescue of sdo1-depleted yeast, primary screen, S. cerevisiae, bone marrow failure model; S. cerevisiae sdo1-depleted JHY4D growth rescue, OD600 30 h; active compounds read high; pdr5 snq2 efflux-pump mutant strain; z-score at 10 µM; 140,000 tested, 0.21% active; AID 817, 2007;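 active = z-score above 3 at both the 24 hr and the 30 hr optical density reads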;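 also: z-score against mean and SD of all compound wells on the same plate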
# FLuc inh counter – firefly luciferase enzyme inhibitors, primary screen, artefact control for luciferase-based inhibitor screens, biochemical, luminescence, ATPLite; 10 min; inhibition, % at 10 µM; AID 1006, 2008; 200,000 tested, 1.5% active;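 active = inhibition above about 50% when tested at 10 µM, limit read from the data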
# Target sequence (P08659 whole entry, looked up): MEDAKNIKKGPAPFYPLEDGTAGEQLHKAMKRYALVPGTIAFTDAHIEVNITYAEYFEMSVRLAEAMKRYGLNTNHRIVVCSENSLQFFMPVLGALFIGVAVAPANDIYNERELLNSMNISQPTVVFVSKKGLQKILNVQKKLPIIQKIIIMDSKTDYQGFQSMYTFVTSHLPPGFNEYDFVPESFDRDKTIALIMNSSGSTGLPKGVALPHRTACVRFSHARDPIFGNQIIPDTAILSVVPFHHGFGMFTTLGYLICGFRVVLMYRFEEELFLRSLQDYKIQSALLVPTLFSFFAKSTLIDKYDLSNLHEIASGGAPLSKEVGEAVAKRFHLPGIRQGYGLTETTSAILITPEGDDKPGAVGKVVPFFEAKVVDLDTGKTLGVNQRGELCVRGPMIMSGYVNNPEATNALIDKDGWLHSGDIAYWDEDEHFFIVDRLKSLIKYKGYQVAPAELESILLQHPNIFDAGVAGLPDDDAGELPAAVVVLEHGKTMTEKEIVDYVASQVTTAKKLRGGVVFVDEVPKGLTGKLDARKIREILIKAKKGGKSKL
# NF-kB neuron act – activators of NF-kB expression in neurons, primary screen, cell-based, HTS. human neuronal cells, NF-kB reporter expression; active compounds read high. 190,000 tested, 1.6% active. fold change at 12.5 µM; in the data active = fold change above about 3.3
# APP 5'UTR act – activators of APP 5'UTR luciferase reporter, primary screen, SH-SY5Y cells; SH-SY5Y APP 5'UTR luciferase reporter, luminescence; zero percent = DMSO vehicle wells; AID 1276, 2008; 190,000 tested, 1% active; activation, % at 2 µM;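 active = activation above a set limit, based on mean plus 3 SD of controls, cut at about 140% in these data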
# STAT1 act – STAT1 signaling activators, primary screen, cell-based, HTS, luciferase reporter | NIH 3T3 STAT1-luciferase reporter, IFN-gamma, luminescence; 100% = IFN-gamma alone, no compound | activation (% of control), % at 5.5 µM | 200,000 tested, 2.6% active;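 active = activation above the screen-wide mean activation plus 3 SD, cut at about 130% in these data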;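 also: raw ratio to IFN-gamma control signal so 100% means no change and 0% no light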
# FLuc stim CS – FLuc activators, initial screening, artefact control for FLuc-dependent activation tests, biochemical, ATPlite luminescence; 200,000 tested, under 10 active; ATPlite luciferase biochemical, 10 min; 0 = ATP-free wells, 1 = DMSO control; activation factor at 10 µM; AID 1027, 2008;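 active = luciferase activation factor, scaled between plate controls, of at least 2 with compound at 10 µM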
#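 Assay system – cell-free luciferase reagent · Medium – PBS-based ATP solution · Dosing – test compounds dosed from 2 mM stocks in 100% DMSO · Timing – 10 min, room temperature · Technique – light output (luminescence) · Measure – luminescence gain marking luciferase activators · Controls – No-ATP low control, compound-free enzyme-plus-ATP high control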
# Starred values were filed as active, the others as inactive; . = no result given.
SMILES,SDO1 yeast rescue,FLuc inh counter,NF-kB neuron act,APP 5'UTR act,STAT1 act,FLuc stim CS
CCOc1ccc(CCNS(=O)(=O)c2cnc[nH]2)cc1OCC,0.87,-1,0.98,4,102,1
CC(=O)C1=C(O)C(=O)N(c2ccc(Br)cn2)C1c1ccc(F)cc1 (stereo unspecified),.,-3,1,-9,107,1
C/C(=N\OC(=O)NC(C)C)c1sc(-c2ccccc2)nc1C,-1.4,-5,1.7,82,117,1.1
CCOC(=O)c1cc2cc3ccccc3cc2[nH]1,0.08,6,3.4*,118,136*,0.9
Cc1ccc(S/C=C\C(=O)c2ccccc2)cc1,-1.2,91*,10*,144*,96,0.1
Cc1nn(-c2ccccc2)c(Cl)c1/C=N/NC(=O)c1ccc(CNc2ccccc2)o1,-1.6,35,0.95,4,101,0.6
COc1ccc(N2CCCn3c2nc2c3c(=O)n(Cc3ccc(F)cc3)c(=O)n2C)c(OC)c1,.,-2,.,.,.,1
O=C(/C=C/Nc1ccccc1Oc1ccccc1)c1ccco1,.,-2,1,1,112,1
COC(=O)c1ccccc1NC(=S)NC(=O)COc1ccccc1,-0.37,-4,1.3,-2,105,1
COc1cc(NC(=O)CSc2nccc(C)n2)c(C(=O)O)cc1OC,-0.25,-4,1.1,7,103,1
COC(=O)c1cc(C(=O)OC)[nH]n1,.,2,.,-5,101,1
O=C(COc1ccccc1)NC1=NCCS1,0.07,31,1.2,-6,122,0.7
CC(=O)c1cccc(NC(=O)c2ccoc2C)c1,.,-3,1.3,-16,97,1
Cc1ccc(NC(=O)N2CCc3ccccc3C2)cc1,-0.29,18,3.5*,75,148*,0.8
O=C(O)c1cc(N/N=C/c2ccc(OCc3ccccc3)cc2)ccc1Cl,.,8,2.6,104,134*,0.9
COc1cc(NC(=O)c2cc3sccc3n2C)cc(OC)c1,-0.39,20,2.5,104,132*,0.8
Cc1cccc(NC(=O)c2ccccn2)c1C,0.25,-2,1.6,33,125,1
O=C(Nc1ccc2c(c1)OCO2)c1cc(C2CC2)on1,0.42,47,3.9*,61,146*,0.5
COc1ccc(CC(=O)Nc2cccc(C(=O)Nc3cccc(C)c3)c2)cc1,.,2,1.4,2,99,1
Fc1ccc(-c2ncc3ccccn23)cc1,.,4,1.3,2,105,1
COCCn1c(C)cc(C(=O)CSc2nnc(C)s2)c1C,-0.18,70*,1.3,22,64,0.3
O=C(O)c1ccc2nc(-c3ccccc3)sc2c1,-0.12,44,9.1*,44,68,0.6
CSc1ccccc1NC(=O)c1cc2ncc(Br)cn2n1,.,4,1.5,73,142*,1
O=C(N1CCOCC1)C(F)(F)C(=O)N1CCOCC1,0.45,-6,1.1,13,94,1.1
COc1cc(C2C(C(=O)/C=C/c3ccccc3)=C(O)C(=O)N2c2ccccn2)ccc1O (stereo unspecified),.,-8,1.3,7,91,1.1
SMILES,SDO1 yeast rescue,FLuc inh counter,NF-kB neuron act,APP 5'UTR act,STAT1 act,FLuc stim CS
O=C(N/N=C/C=C\c1ccco1)c1cccs1,.,15,2.1,24,130*,0.9
COC(=O)c1cc(OC)c(OC)cc1NC(=S)N1CCCCC1,-0.53,-5,1.3,-4,99,1.1
CCc1nnc(NC(=O)CSc2nc3cc4c(cc3cc2CC)OCCO4)s1,-1.4,-4,3.5*,-4,105,1
Cc1csc(NC(=O)CSc2ccc(-c3ccccn3)nn2)n1,.,2,1,-8,97,1
Cc1cc(N)n2ncc(-c3ccc(F)cc3)c2n1,-0.4,7,1.7,84,140*,0.9
C/C(=N\OC(=O)NC(C)C)c1sc(-c2ccc(Cl)cc2)nc1C,-1.5,-1,5.8*,39,117,1
Cc1ccc(NC(=S)N(CCCN2CCOCC2)Cc2cccnc2)cc1C,.,-10,0.92,60,104,1.1
c1ccc(Oc2ccc3ccccc3n2)cc1,.,8,1.3,28,136*,0.9
Cc1ccc(NC(=O)C(=O)NCC2CCCO2)cc1C (stereo unspecified),.,9,2.7,115,142*,0.9
O=C1CC(c2ccccc2)Cc2nc(N3CCc4ccccc43)ncc21 (stereo unspecified),.,.,.,2,102,.
CN(C)c1ccc(/C=N/NC(=O)c2sccc2-n2cccc2)cc1,.,10,1.2,10,130*,0.9
NS(=O)(=O)c1ccc(NC(=S)NCc2ccco2)cc1,.,-2,1.1,8,94,1
CC(=O)N(C)c1ccc(N=Nc2c(C)[nH]n(C(N)=S)c2=O)cc1,.,49,4.5*,139*,148*,0.5
Cc1ccc(-n2cc(C(=O)c3ccccc3O)cn2)cc1,-0.5,68*,3.1,100,89,0.3
CC(Oc1ccccc1)C(=O)NC1=NCCS1 (stereo unspecified),.,7,.,58,134*,0.9
C=Cc1ccc2c(c1)N(C)C(=C)S2,.,0,1.3,2,98,1
COC(=O)c1ccc(OS(=O)(=O)N(C)C)cc1,.,9,1,27,130*,0.9
Cc1ccc(OC(=O)c2sc3ncn(C)c(=O)c3c2C)cc1,.,2,3.4*,129,136*,1
O=C(CN1C(=O)c2ccccc2S1(=O)=O)N1CCc2ccccc2C1,0.23,-4,0.65,-1,88,1
CCCCN1CCc2c([nH]c3ccc(C)cc23)C1=O,-0.6,4,3.2,123,151*,1
Cc1ccc(NC(=O)c2cc3ccccc3o2)cc1S(=O)(=O)N(C)C,-1.3,72*,5.2*,49,143*,0.3
NC(=O)CSc1nc(C2CC2)nc2sc3c(c12)CCCC3,.,52*,3.8*,140*,150*,0.5
CCOc1ccccc1-n1nnnc1SCC(=O)NCc1ccco1,.,-7,1.1,6,99,1.1
